Experimental findings from ChEMBL document CHEMBL1811853, “Design and evaluation of 3-aminopyrazolopyridinone kinase inhibitors inspired by the natural product indirubin” (Bioorg Med Chem, 2011) are described below.

As usually defined, the inhibition is the change of the read-out against control, counted positive when it falls. Usually solubility stands for the dissolved amount per volume that the medium holds. A higher solubility goes with a readily soluble substance.

Data set [1] addresses T1, MAP kinase-activated protein kinase 5 (Homo sapiens) (UniProt Q8IW41).
T1 sequence (whole entry): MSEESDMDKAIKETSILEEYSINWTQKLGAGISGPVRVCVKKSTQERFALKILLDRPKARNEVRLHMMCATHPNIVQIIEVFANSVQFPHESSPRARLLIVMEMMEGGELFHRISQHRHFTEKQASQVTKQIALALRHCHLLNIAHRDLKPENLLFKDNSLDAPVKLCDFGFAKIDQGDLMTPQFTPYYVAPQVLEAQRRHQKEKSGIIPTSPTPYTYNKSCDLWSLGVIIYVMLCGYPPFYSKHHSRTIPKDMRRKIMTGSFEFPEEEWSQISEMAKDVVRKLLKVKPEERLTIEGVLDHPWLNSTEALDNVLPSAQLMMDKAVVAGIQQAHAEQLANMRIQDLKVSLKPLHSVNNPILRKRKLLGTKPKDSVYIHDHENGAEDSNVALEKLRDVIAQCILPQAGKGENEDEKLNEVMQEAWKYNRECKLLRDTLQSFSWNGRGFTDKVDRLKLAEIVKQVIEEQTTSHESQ
Put plainly: Inhibition of PRAK1 at 30 uM by microfluidic mobility shift assay. Summed up:
(§1)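 Single-concentration screen, singlicate, 30 uM final (diluted from 1 mM DMSO solutions), fluorescently tagged peptide substrate appropriate to each kinase, ATP at apparent Km for each protein. Phosphorylated and unphosphorylated peptides separated electrophoretically; conversion is the phosphorylated peak area over the sum of both peaks. No-inhibitor and no-ATP controls; H89 reference on each plate.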

Data set [2] has as its target T2, Serine/threonine-protein kinase D2 (Homo sapiens) (UniProt Q9BZL6).
T2 sequence (whole entry): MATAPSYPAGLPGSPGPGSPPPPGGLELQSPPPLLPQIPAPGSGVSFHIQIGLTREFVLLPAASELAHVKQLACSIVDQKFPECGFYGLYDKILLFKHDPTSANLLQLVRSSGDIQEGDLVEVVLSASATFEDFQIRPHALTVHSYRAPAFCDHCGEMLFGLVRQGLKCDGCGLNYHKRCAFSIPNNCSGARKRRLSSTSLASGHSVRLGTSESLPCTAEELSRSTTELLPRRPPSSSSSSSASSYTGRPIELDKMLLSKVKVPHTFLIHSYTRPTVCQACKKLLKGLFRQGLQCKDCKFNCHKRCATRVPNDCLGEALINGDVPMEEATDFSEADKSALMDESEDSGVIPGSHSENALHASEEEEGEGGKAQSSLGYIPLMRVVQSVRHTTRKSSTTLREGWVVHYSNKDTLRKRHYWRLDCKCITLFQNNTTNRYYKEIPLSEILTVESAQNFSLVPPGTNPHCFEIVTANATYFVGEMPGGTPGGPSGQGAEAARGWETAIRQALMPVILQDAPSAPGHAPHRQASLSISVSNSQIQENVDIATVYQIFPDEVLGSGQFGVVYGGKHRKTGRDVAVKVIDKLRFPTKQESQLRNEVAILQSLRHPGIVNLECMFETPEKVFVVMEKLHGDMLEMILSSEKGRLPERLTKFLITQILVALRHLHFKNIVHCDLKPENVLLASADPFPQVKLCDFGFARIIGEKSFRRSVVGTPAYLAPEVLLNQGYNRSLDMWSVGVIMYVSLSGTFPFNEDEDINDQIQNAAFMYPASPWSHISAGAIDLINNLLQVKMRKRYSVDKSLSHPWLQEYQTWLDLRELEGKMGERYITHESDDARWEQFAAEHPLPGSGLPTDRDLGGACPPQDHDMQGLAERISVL
Description: Inhibition of PKD2 at 30 uM by microfluidic mobility shift assay. The gist of the method: as §1

Data set [3] addresses Insulin receptor (Homo sapiens) (UniProt P06213). Description: Inhibition of INSR at 30 uM by microfluidic mobility shift assay. Summed up: as §1
Data set [4] has as its target T3, Serine/threonine-protein kinase Chk1 (Homo sapiens) (UniProt O14757).
T3 sequence (whole entry): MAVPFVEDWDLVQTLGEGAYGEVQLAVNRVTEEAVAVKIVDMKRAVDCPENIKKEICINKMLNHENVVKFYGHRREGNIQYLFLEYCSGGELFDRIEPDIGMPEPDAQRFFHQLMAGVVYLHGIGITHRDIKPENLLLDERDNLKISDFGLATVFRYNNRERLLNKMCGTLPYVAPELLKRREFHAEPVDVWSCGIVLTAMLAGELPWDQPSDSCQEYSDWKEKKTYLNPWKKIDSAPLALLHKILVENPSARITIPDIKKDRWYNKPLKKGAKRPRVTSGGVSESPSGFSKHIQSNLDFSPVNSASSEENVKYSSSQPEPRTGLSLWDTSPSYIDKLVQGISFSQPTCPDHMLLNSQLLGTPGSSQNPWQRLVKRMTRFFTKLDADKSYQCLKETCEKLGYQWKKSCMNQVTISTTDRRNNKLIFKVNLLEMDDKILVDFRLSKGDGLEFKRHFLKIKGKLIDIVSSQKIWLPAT
Put plainly: Inhibition of CHK1 at 30 uM by microfluidic mobility shift assay. The gist of the method:
as §1

Data set [5] in a line: Aqueous solubility of the compound by HPLC analysis. The following applies: water. It counts as physicochemical. The gist of the method: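 Solubility determined by HPLC measurement of the concentration in saturated aqueous solutions of the compounds.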

Values after ≈ are worked out from the molar mass of the structure shown.

Chain of Insulin receptor (Homo sapiens) (P06213 28-758 limits assumed): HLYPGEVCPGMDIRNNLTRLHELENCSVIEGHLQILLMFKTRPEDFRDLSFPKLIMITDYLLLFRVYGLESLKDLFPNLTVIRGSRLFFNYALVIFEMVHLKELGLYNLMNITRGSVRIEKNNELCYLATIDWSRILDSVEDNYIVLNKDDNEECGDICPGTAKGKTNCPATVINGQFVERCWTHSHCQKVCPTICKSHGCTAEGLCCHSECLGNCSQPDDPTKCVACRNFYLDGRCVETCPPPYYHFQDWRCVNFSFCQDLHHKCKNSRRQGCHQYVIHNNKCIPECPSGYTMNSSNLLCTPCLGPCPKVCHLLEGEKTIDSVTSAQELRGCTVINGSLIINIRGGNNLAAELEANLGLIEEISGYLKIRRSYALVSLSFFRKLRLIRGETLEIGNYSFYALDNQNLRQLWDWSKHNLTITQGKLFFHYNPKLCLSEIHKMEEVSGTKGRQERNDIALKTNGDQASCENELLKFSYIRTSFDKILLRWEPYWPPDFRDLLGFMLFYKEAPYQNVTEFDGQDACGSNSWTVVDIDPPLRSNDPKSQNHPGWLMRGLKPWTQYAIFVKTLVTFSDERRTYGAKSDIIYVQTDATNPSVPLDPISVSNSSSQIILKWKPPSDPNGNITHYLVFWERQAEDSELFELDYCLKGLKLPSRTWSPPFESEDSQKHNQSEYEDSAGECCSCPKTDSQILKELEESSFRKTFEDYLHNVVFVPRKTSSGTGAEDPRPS
Chain of Insulin receptor (Homo sapiens) (P06213 763-1382 limits assumed): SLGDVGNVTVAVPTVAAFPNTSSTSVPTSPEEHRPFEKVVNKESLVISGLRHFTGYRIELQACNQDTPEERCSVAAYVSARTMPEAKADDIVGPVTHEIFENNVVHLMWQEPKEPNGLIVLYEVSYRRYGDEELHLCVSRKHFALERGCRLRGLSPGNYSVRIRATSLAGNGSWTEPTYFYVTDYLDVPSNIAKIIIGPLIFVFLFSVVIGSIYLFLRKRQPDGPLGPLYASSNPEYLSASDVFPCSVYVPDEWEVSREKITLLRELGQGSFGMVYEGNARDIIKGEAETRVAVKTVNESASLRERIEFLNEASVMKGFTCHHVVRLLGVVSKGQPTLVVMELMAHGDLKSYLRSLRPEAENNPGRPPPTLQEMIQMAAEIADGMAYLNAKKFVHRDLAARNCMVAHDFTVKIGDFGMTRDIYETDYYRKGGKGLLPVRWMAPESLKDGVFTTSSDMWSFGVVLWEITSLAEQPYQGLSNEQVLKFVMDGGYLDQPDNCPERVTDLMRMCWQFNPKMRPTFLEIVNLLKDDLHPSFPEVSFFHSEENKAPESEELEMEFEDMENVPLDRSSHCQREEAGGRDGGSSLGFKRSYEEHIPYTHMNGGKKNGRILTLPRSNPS

`Nc1c2c(=O)[nH]c(-c3ccccc3)cc2nn1-c1ccccn1`: the inhibition in data set [1] was -1%; in data set [2], 16%; in data set [3], 5%; in data set [4] it was 2%.
`Cc1cc2c(c(N)nn2C)c(=O)[nH]1`: the inhibition is 5% in data set [1], 5% in data set [2], 3% in data set [3] and -8% in data set [4]. In data set [5], this compound yielded a solubility of 1220 µg/mL (≈ 6.83 mM).
As to `Cn1nc2c3c(nc(-c4ccccc4)cc31)NCC(=O)N2`, the inhibition in data set [1] was determined as 3%; in data set [2] it was 17%; in data set [3], 2%; in data set [4], 6%.
In the case of `COc1ccc(-c2cc3c(c(N)nn3C)c(=O)[nH]2)cc1`, the inhibition in data set [1] worked out at 16%; in data set [2], 36%; in data set [3], 5%; in data set [4], 36%.
For `COCCNc1nc(-c2ccccc2)cc2c1c(N)nn2C`, the inhibition in data set [1] was found to be 1%; in data set [2], 1%; in data set [3], 1%; in data set [4], 7%.
Turning to `Nc1n[nH]c2cc(-c3ccccn3)[nH]c(=O)c12`, the inhibition in data set [1] amounted to 18%; in data set [2] it was 33%; in data set [3], 34%; in data set [4] it was 29%.
The corresponding values for `CC(C)(C)c1cc2nn(-c3ccccc3)c(N)c2c(=O)[nH]1` are 2%, 15%, 4% and 11%.
With `Cc1cc2[nH]nc(N)c2c(=O)[nH]1`, the inhibition in data set [1] is 8%; in data set [2] it was -1%; in data set [3], -2%; in data set [4], 7%. This compound registered a solubility in data set [5] of 1640 µg/mL (≈ 9.96 mM).
The corresponding values for `COC(=O)CCc1c(C)[nH]c(=O)c2c(N)nn(C)c12` are 2%, 5%, 3%, 2% and 469 µg/mL (≈ 1.77 mM).
As for `Nc1n[nH]c2cc(-c3cccnc3)[nH]c(=O)c12`, the inhibition in data set [1] came to 12%; in data set [2], 26%; in data set [3], 7%; in data set [4] it was 9%.
The corresponding values for `Cc1cc2c(c(N)nn2C)c(N2CC[C@H](O)C2)n1` are 1%, 8%, -2% and 7%.
The corresponding values for `COc1ccc(-c2cc3[nH]nc(N)c3c(=O)[nH]2)cc1` are 7%, 28%, 6% and 14%.
The like results for `COCCNc1nc(C)cc2c1c(N)nn2C` were, in that order, 5%, 4%, 0% and 7%.
In the case of `Cc1cc2[nH]nc(N)c2c(N2CCCCC2)n1`, the inhibition came to 10% in data set [1], 14% in data set [2], 9% in data set [3] and 11% in data set [4]. For the same compound, in data set [5], the concentration in solution (solubility) was 794 µg/mL (≈ 3.43 mM).
In the case of `CC(=O)Nc1nn(C)c2cc(-c3ccc(N4CCN(C)CC4)cc3)[nH]c(=O)c12`, the inhibition was 6% in data set [1], 13% in data set [2], 2% in data set [3] and 16% in data set [4].
Take `Cc1cc2c(c(NS(C)(=O)=O)nn2C)c(=O)[nH]1`: the inhibition in data set [1] is 0%; in data set [2], 8%; in data set [3], -6%; in data set [4], 7%.
With `Nc1n[nH]c2cc(-c3ccc(N4CCOCC4)cc3)[nH]c(=O)c12`, the inhibition in data set [1] was determined as 11%; in data set [2], 15%; in data set [3] it was 6%; in data set [4] it was 29%.
`COc1ccccc1-c1cc2nn(-c3ccccc3)c(N)c2c(=O)[nH]1`: the inhibition in data set [1] was 6%; in data set [2], 20%; in data set [3], -2%; in data set [4] it was 3%.
The corresponding values for `COc1ccc(-c2cc3nn(-c4ccccc4)c(N)c3c(=O)[nH]2)cc1` are 12%, 28%, 0% and 5%.
The like results for `Nc1n[nH]c2c3c([nH]c(=O)c12)CCCC3` were, in that order, 0%, -7%, -3% and 17%.
`COc1ccc(-c2c(C)[nH]c(=O)c3c(N)nn(C)c23)cc1`: the inhibition in data set [1] was 13%; in data set [2], 21%; in data set [3] it was 2%; in data set [4] it was 11%.
The like results for `CN1CCN(c2ccc(-c3cc4nn(-c5ccccc5)c(N)c4c(=O)[nH]3)cc2)CC1` were, in that order, 4%, 15%, 8% and 52%.
The corresponding values for `COc1ccc(S(=O)(=O)Nc2nn(C)c3cc(C)[nH]c(=O)c23)c(OC)c1` are 1%, 14%, 2% and 0%.
The like results for `Cn1nc(N)c2c(=O)[nH]c(-c3ccccn3)cc21` were, in that order, 9%, 17%, 16% and 34%.
`Nc1n[nH]c2cc(-c3ccncc3)[nH]c(=O)c12`: the inhibition in data set [1] came to 13%; in data set [2], 29%; in data set [3], 9%; in data set [4] it was 21%.
The corresponding values for `CN1CCN(c2ccc(-c3cc4[nH]nc(N)c4c(=O)[nH]3)cc2)CC1` are 11%, 15%, 17% and 54%.
As for `Cc1nc(N)c2c(=O)[nH]c(C)cc2n1`, the inhibition was found to be 1% in data set [1], 6% in data set [2], 3% in data set [3] and 9% in data set [4].
The like results for `COc1cccc(-c2cc3c(c(N)nn3C)c(=O)[nH]2)c1` were, in that order, 6%, 25%, 6% and 27%.
The like results for `Cc1cc2nc(N)nc(N)c2c(=O)[nH]1` were, in that order, 3%, 8%, 0% and 15%.
The like results for `COc1cccc(-c2cc3[nH]nc(N)c3c(=O)[nH]2)c1` were, in that order, 10%, 17%, 20% and 13%.
